Here are results for six compounds from ChEMBL document CHEMBL1121616, “Bradykinin analogues containing N alpha-methyl amino acids” (1980).

Values joined by “and” are separate entries in the source; they are usually repeats but may differ in a detail not shown here. Equal values may be shown once. Non-standard residues stand in square brackets, D forms with d. Residues, ends and D or L forms follow the SMILES beside them. NMeR = CN[C@@H](CCCNC(=N)N)C(=O)O; NMeF = CN[C@@H](Cc1ccccc1)C(=O)O; Sar = CNCC(=O)O

For assay [1], the species on record is Cavia porcellus. Put plainly: Compound was evaluated for mean percent change from control contractions of isolated guinea pig ilea produced by Acetylcholine (ACh) at a concentration of 10 ug/mL. In kind it is functional. The method, boiled down:
(§1)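 Isolated guinea pig ileum segments. Two control contractions to each agonist were elicited at regular 3- or 4-min intervals. Three sets of contractions were then elicited in the presence of the test compound, the first set used for equilibration. The mean of the last two treated sets was compared with the mean of the controls and expressed as percent change.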

Assay [2] is filed under the species Cavia porcellus. As to the kind of experiment: Compound was evaluated for mean percent change from control contractions of isolated guinea pig ilea produced by Bradykinin (Brdkn) at a concentration of 10 ug/mL. In kind it is functional. The method, boiled down:
as §1

For assay [3], the species on record is Cavia porcellus. Put plainly: Compound was evaluated for muscle stimulating potency in isolated guinea pig ilea relative to bradykinin triacetate (1). In kind it is functional, Muscle tissue. The method, boiled down:
(§2)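 Isolated guinea pig ileum segments were used in four-point parallel-line bioassays against bradykinin triacetate, with potency calculated on a weight basis. Doses were given at 4-min intervals in a randomized block design, and the bath was rinsed after peak contraction. Relative potency and fiducial limits were estimated from contraction magnitudes by Finney's method. Only assays without significant deviation from parallelism were accepted.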

For assay [4], the species on record is Cavia porcellus. Put plainly: Compound was evaluated for mean percent change from control contractions of isolated guinea pig ilea produced by Prostaglandin E2 (PGE2) at a concentration of 10 ug/mL. In kind it is functional. The method, boiled down:
as §1

The species entered for assay [5] is Cavia porcellus. Put plainly: Compound was evaluated for mean percent change from control contractions of isolated guinea pig ilea produced by Acetylcholine (ACh) at a concentration of 1 ug/mL. In kind it is functional. The method, boiled down: as §1
Assay [6] is filed under the species Cavia porcellus. Put plainly: Compound was evaluated for mean percent change from control contractions of isolated guinea pig ilea produced by Acetylcholine (ACh) at a concentration of 30 ug/mL. In kind it is functional. The method, boiled down: as §1
For assay [7], the species on record is Cavia porcellus. Put plainly: Compound was evaluated for mean percent change from control contractions of isolated guinea pig ilea produced by Acetylcholine (ACh) at a concentration of 3 ug/mL. In kind it is functional. The method, boiled down:
as §1

The species entered for assay [8] is Cavia porcellus. Put plainly: Compound was evaluated for mean percent change from control contractions of isolated guinea pig ilea produced by Bradykinin (Brdkn) at a concentration of 1 ug/mL. In kind it is functional. The method, boiled down:
as §1

The species entered for assay [9] is Cavia porcellus. As to the kind of experiment: Compound was evaluated for mean percent change from control contractions of isolated guinea pig ilea produced by Bradykinin (Brdkn) at a concentration of 30 ug/mL. The assay is classed as functional. The method, boiled down:
as §1

The species entered for assay [10] is Cavia porcellus. As to the kind of experiment: Compound was evaluated for mean percent change from control contractions of isolated guinea pig ilea produced by Bradykinin (Brdkn) at a concentration of 3 ug/mL. In kind it is functional. The method, boiled down: as §1
Assay [11] is filed under the species Cavia porcellus. As to the kind of experiment: Compound was evaluated for mean percent change from control contractions of isolated guinea pig ilea produced by Prostaglandin E2 (PGE2) at a concentration of 1 ug/mL. In kind it is functional. The method, boiled down:
as §1

Assay [12] is filed under the species Cavia porcellus. Put plainly: Compound was evaluated for mean percent change from control contractions of isolated guinea pig ilea produced by Prostaglandin E2 (PGE2) at a concentration of 30 ug/mL. In kind it is functional. The method, boiled down:
as §1

Assay [13] is filed under the species Cavia porcellus. As to the kind of experiment: Compound was evaluated for mean percent change from control contractions of isolated guinea pig ilea produced by Prostaglandin E2 (PGE2) at a concentration of 3 ug/mL. In kind it is functional. The method, boiled down: as §1
The species named for assay [14] is Cavia porcellus. Put plainly: Compound was evaluated for mean percent change from control contractions of isolated guinea pig ilea produced by Acetylcholine (ACh) at a concentration of 10.0 ug/mL. In kind it is functional. The method, boiled down:
as §1

The species named for assay [15] is Cavia porcellus. As to the kind of experiment: Compound was evaluated for mean percent change from control contractions of isolated guinea pig ilea produced by Bradykinin (Brdkn) at a concentration of 0.01 ug/mL. In kind it is functional. The method, boiled down: as §1
The species named for assay [16] is Cavia porcellus. As to the kind of experiment: Compound was evaluated for mean percent change from control contractions of isolated guinea pig ilea produced by Bradykinin (Brdkn) at a concentration of 0.1 ug/mL. In kind it is functional. The method, boiled down:
as §1

For assay [17], the species on record is Cavia porcellus. Put plainly: Compound was evaluated for mean percent change from control contractions of isolated guinea pig ilea produced by Bradykinin (Brdkn) at a concentration of 1.0 ug/mL. The assay is classed as functional. The method, boiled down:
as §1

For assay [18], the species on record is Cavia porcellus. As to the kind of experiment: Compound was evaluated for mean percent change from control contractions of isolated guinea pig ilea produced by Bradykinin (Brdkn) at a concentration of 10.0 ug/mL. In kind it is functional. The method, boiled down:
as §1

Assay [19] is filed under the species Cavia porcellus. As to the kind of experiment: Compound was evaluated for mean percent change from control contractions of isolated guinea pig ilea produced by Acetylcholine (ACh) at a concentration of 0.01 ug/mL. In kind it is functional. The method, boiled down:
as §1

For assay [20], the species on record is Cavia porcellus. Put plainly: Compound was evaluated for mean percent change from control contractions of isolated guinea pig ilea produced by Acetylcholine (ACh) at a concentration of 0.1 ug/mL. In kind it is functional. The method, boiled down:
as §1

Assay [21] is filed under the species Cavia porcellus. As to the kind of experiment: Compound was evaluated for mean percent change from control contractions of isolated guinea pig ilea produced by Acetylcholine (ACh) at a concentration of 1.0 ug/mL. The assay is classed as functional. The method, boiled down: as §1
The species entered for assay [22] is Cavia porcellus. As to the kind of experiment: Compound was evaluated for mean percent change from control contractions of isolated guinea pig ilea produced by Prostaglandin E2 (PGE2) at a concentration of 0.01 ug/mL. In kind it is functional. The method, boiled down:
as §1

The species entered for assay [23] is Cavia porcellus. Put plainly: Compound was evaluated for mean percent change from control contractions of isolated guinea pig ilea produced by Prostaglandin E2 (PGE2) at a concentration of 0.1 ug/mL. In kind it is functional. The method, boiled down:
as §1

The species named for assay [24] is Cavia porcellus. Put plainly: Compound was evaluated for mean percent change from control contractions of isolated guinea pig ilea produced by Prostaglandin E2 (PGE2) at a concentration of 10.0 ug/mL. The assay is classed as functional. The method, boiled down: as §1
The species entered for assay [25] is Cavia porcellus. Put plainly: Compound was evaluated for muscle stimulating potency in isolated guinea pig ilea. The assay is classed as functional, Muscle tissue. The method, boiled down:
as §2

In the case of `CN(C(=O)CNC(=O)[C@@H]1CCCN1C(=O)[C@@H]1CCCN1C(=O)[C@@H](N)CCCN=C(N)N)[C@@H](Cc1ccccc1)C(=O)N[C@@H](CO)C(=O)N1CCC[C@H]1C(=O)N[C@@H](Cc1ccccc1)C(=O)N[C@@H](CCCN=C(N)N)C(=O)O` (H-RPPG[NMeF]SPFR-OH), the Change in assay [1] is -31%; in assay [2], -32%; in [4] it was 1%. The compound further came in with a Potency in [3] of 0.01.

Regarding `CN(CC(=O)N[C@@H](Cc1ccccc1)C(=O)N[C@@H](CO)C(=O)N1CCC[C@H]1C(=O)N[C@@H](Cc1ccccc1)C(=O)N[C@@H](CCCN=C(N)N)C(=O)O)C(=O)[C@@H]1CCCN1C(=O)[C@@H]1CCCN1C(=O)[C@@H](N)CCCN=C(N)N` (H-RPP[Sar]FSPFR-OH), the Change in assay [1] is reported as -58%; in [5], -32%; in assay [6], -70%; in [7], -9%; in assay [2], -25%; in [8] it was 5%. Moreover, the Change is recorded as -40% in assay [9]; 21% in assay [10]; -85% in [4]; -20% in assay [11]; -69% in [12]; -27% in assay [13]. This compound also had a Potency in assay [3] of 0.0039.

Consider `CN(C(=O)[C@H](Cc1ccccc1)NC(=O)[C@@H]1CCCN1C(=O)[C@H](CO)NC(=O)[C@H](Cc1ccccc1)NC(=O)CNC(=O)[C@@H]1CCCN1C(=O)[C@@H]1CCCN1C(=O)[C@@H](N)CCCN=C(N)N)[C@@H](CCCN=C(N)N)C(=O)O`, for which the results for the Change in [1], in assay [2] and in assay [4] were -28%, -64% and 7%, respectively. The same compound gave a Potency in assay [3] of 0.0046.

Consider `CN[C@@H](CCCN=C(N)N)C(=O)N1CCC[C@H]1C(=O)N1CCC[C@H]1C(=O)NCC(=O)N[C@@H](Cc1ccccc1)C(=O)N[C@@H](CO)C(=O)N1CCC[C@H]1C(=O)N[C@@H](Cc1ccccc1)C(=O)N[C@@H](CCCN=C(N)N)C(=O)O` (H-[NMeR]PPGFSPFR-OH), for which the Change is on record as -97% in assay [14]; -88% in assay [15]; -100% in assay [16]; -100% in assay [17]; -100% in assay [18]; -29% in assay [19]. Also, the Change in assay [20] is -67%; in [21], -100%; in [22], -28%; in assay [23], -88%; in assay [24] it was -95% and -83%. Also, the Potency in [3] was 0.61.

`N=C(N)NCCC[C@H](NC(=O)[C@H](Cc1ccccc1)NC(=O)[C@@H]1CCCN1C(=O)[C@H](CO)NC(=O)[C@H](Cc1ccccc1)NC(=O)CNC(=O)[C@@H]1CCCN1C(=O)[C@@H]1CCCN1C(=O)[C@@H](N)CCCNC(=N)N)C(=O)O` [BRADYKININ] (H-RPPGFSPFR-OH) showed a Potency in [25] of 1.

Consider `CN(C(=O)[C@@H]1CCCN1C(=O)[C@H](CO)NC(=O)[C@H](Cc1ccccc1)NC(=O)CNC(=O)[C@@H]1CCCN1C(=O)[C@@H]1CCCN1C(=O)[C@@H](N)CCCN=C(N)N)[C@@H](Cc1ccccc1)C(=O)N[C@@H](CCCN=C(N)N)C(=O)O` (H-RPPGFSP[NMeF]R-OH), for which the Change is -75% in assay [1]; -6% in assay [5]; -41% in [7]; -97% in assay [2]; -27% in [8]; -81% in [10]. Also, the Change is -88% in assay [4], -17% in assay [11] and -60% in assay [13]. Also, the Potency in [3] is on record as 0.015.
